Results published in ChEMBL document CHEMBL1152409, “Constituents of the moss Polytrichum commune” (J Nat Prod, 2009).

What was measured:
Format in all cases: functional, cell-based
LoVo = experiment: Cytotoxicity against human LoVo cells after 24 hrs by MTT assay
In short: (§1)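 Cell lines from ATCC were seeded at 3000 cells per well and exposed to a range of compound concentrations 24 h after seeding. Treatment lasted 24 h. MTT was then added and plates were incubated for a further 24 h. Viability was read as absorbance at 570 nm, and IC50 was determined.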

A549 = experiment: Cytotoxicity against human A549 cells after 24 hrs by MTT assay; settings: A549, 24 h; in short: as §1
HepG2 = experiment: Cytotoxicity against human HepG2 cells after 24 hrs by MTT assay; settings: HepG2, 24 h; in short: as §1
[1] = Cytotoxicity against human cells 6T-CEM after 24 hrs by MTT assay; in short: as §1
MDA-MB-435 = experiment: Cytotoxicity against human MDA-MB-435 cells after 24 hrs by MTT assay; settings: MDA-MB-435, 24 h; in short: as §1

Measured: IC50

O=C1C[C@@H](c2ccccc2)Oc2cc(O)cc(/C=C\c3ccccc3)c21 [COMMUNIN A]
> 5 µg/mL: LoVo | A549 | HepG2 | [1] | MDA-MB-435

O=C1C[C@@H](c2ccccc2)Oc2cc(O)cc(/C=C/c3ccccc3)c21 [COMMUNIN B]
> 5 µg/mL: LoVo | A549 | HepG2 | [1] | MDA-MB-435

O=C1C[C@@H]2c3ccccc3O[C@H]3c4ccc(O)cc4-c4c(O)cc(O)c1c4[C@H]23 [OHIOENSIN H]
> 5 µg/mL: LoVo | A549 | HepG2 | [1] | MDA-MB-435
